Source: ChEMBL document CHEMBL2440039, “Synthesis and pharmacological evaluation of novel N-aryl-3,4-dihydro-1'H-spiro[chromene-2,4'-piperidine]-1'-carboxamides as TRPM8 antagonists” (Bioorg Med Chem, 2013)

Assays:
[1] = Metabolic stability in CD-1 mouse liver microsomes assessed as compound remaining at 1 uM after 60 mins by LC/MS/MS analysis; assay type: ADME, Microsome; settings: read-out: Stability
Method in brief: (§1)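 Liver microsomes (1.0 mg/mL protein) from male CD1 mouse, Wistar rat, Beagle dog, Cynomolgus monkey, or pooled human. Test item 1.0 µM in KH2PO4 buffer pH 7.4 with 2.0 mM NADPH (final) at 37 °C for 60 min, stopped with TBME. Extract read by LC/MS/MS as area ratio to internal standard. Percent remaining is 60 min relative to 0 min.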

[2] = tested on: Rattus norvegicus; assay: Drug uptake in Sprague-Dawley rat at 10 mg/kg, po up to 8 hrs; assay type: ADME, organism-based; parameters: dose 10 mg/kg, route oral; settings: in vivo
Method in brief: (§2)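 Male SD rats (180–220 g, n=3), fasted overnight, single oral gavage dose as suspension in 1% Tween 80 / 0.5% w/v methyl cellulose in water. Blood (K2EDTA) drawn 0.5–24 h post dose. Plasma taken by liquid–liquid extraction with internal standard and measured by achiral LC/MS/MS. Values given as mean ± SD.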

[3] = target: Transient receptor potential cation channel subfamily A member 1 (Homo sapiens) (UniProt O75762); assay: Antagonist activity at human TRPA1 expressed in CHO cells assessed as inhibition of allyl isothiocyanate-induced 45Ca2+ uptake at 1 uM incubated for 10 mins prior to allyl isothiocyanate-challenge measured after 2 to 5 mins by liquid scintillation counting analysis; assay type: cell-based
Method in brief: (§3)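 CHO cells stably expressing human TRPA1, TRPV1, TRPV3 or TRPV4. Temperature 30 °C for TRPV1, 32 °C for TRPV3, 25 °C for TRPV4 and TRPA1. Compound preincubated 10 min, then 45Ca2+ (5 µCi/mL final) and agonist added. Wash after 2–5 min, lyse, scintillation count. TRPV1 IC50 from six-point curves in at least two experiments. TRPA1, TRPV3 and TRPV4 run in duplicate as % inhibition at 1.0 µM.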

[4] = target: Transient receptor potential cation channel subfamily M member 8 (Homo sapiens, UniProt Q7Z2W7); assay: Antagonist activity at human TRPM8 expressed in CHO cells assessed as inhibition of icilin-induced 45Ca2+ uptake incubated for 10 mins prior to icilin-challenge measured after 4 mins by liquid scintillation counting analysis; assay type: cell-based
Method in brief: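 CHO cells stably expressing human TRPM8 in DMEM F-12 with 10% FBS and G418, seeded overnight. Assay buffer is DMEM F12 with 0.1% BSA and 1.8 mM CaCl2, run at 25 °C. Compound added 10 min before 45Ca2+ (5 µCi/mL final) and icilin. Wash after 4 min, lyse, count cpm. IC50 from six-point curves by nonlinear regression, at least two independent experiments.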

[5] = Cmax in Sprague-Dawley rat at 10 mg/kg, po; assay type: ADME, organism-based; parameters: dose 10 mg/kg, route oral; settings: in vivo; method in brief: as §2
[6] = tested on: Mus musculus; assay: Inhibition of icilin-induced wet dog shakes in C57/BL6 mouse at 30 mg/kg, po administered 30 mins prior to icilin-challenge measured for 30 mins; assay type: functional
Method in brief: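 Male C57/BL6 mice (20–30 g) acclimatized in a bell jar 10 min daily for 3 days. Icilin 30 mg/kg ip in 20% DMSO / 1% Tween 80. Compound given po 30 min before icilin, vehicle 0.5% MC. Wet dog shakes counted for 30 min after icilin. One-way ANOVA with Bonferroni test.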

[7] = target: Transient receptor potential cation channel subfamily V member 4 (Homo sapiens) (UniProt Q9HBA0); assay: Antagonist activity at human TRPV4 expressed in CHO cells assessed as inhibition of 4alphaPDD-induced 45Ca2+ uptake at 1 uM incubated for 10 mins prior to 4alphaPDD-challenge measured after 2 to 5 mins by liquid scintillation counting analysis; assay type: cell-based; method in brief: as §3
[8] = target: Transient receptor potential cation channel subfamily V member 1 (Homo sapiens, UniProt Q8NER1); assay: Antagonist activity at human TRPV1 expressed in CHO cells assessed as inhibition of capsaicin-induced 45Ca2+ uptake incubated for 10 mins prior to capsaicin-challenge measured after 2 to 5 mins by liquid scintillation counting analysis; assay type: cell-based; method in brief: as §3
[9] = target: T1, Transient receptor potential cation channel subfamily V member 3 (Homo sapiens) (UniProt Q8NET8); assay: Antagonist activity at human TRPV3 expressed in CHO cells assessed as inhibition of 2APB-induced 45Ca2+ uptake at 1 uM incubated for 10 mins prior to 2APB-challenge measured after 2 to 5 mins by liquid scintillation counting analysis; assay type: cell-based; method in brief: as §3
T1 sequence (whole entry): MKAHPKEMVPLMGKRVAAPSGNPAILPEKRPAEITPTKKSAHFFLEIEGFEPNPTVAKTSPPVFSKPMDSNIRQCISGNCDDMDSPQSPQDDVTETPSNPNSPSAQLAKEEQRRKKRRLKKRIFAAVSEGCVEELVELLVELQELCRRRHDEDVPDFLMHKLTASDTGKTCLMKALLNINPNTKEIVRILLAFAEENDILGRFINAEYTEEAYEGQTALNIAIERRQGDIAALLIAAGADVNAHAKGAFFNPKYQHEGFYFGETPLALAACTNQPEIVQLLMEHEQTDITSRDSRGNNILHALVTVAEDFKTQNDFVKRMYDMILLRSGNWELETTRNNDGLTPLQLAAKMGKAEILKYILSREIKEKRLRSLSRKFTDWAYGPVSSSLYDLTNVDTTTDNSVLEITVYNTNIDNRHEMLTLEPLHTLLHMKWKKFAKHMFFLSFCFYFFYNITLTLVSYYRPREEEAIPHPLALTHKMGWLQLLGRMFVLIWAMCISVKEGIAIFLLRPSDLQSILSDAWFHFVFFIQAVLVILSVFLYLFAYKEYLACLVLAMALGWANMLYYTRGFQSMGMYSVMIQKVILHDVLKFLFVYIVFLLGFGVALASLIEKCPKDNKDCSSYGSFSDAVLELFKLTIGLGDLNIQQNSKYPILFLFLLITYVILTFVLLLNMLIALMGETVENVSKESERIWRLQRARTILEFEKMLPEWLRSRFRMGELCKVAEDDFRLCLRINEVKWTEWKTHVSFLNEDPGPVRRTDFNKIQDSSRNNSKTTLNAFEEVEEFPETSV

[10] = tested on: Rattus norvegicus; assay: Inhibition of acetone spray-induced cold allodynia in Sprague-Dawley rat chronic constriction injury model at 10 mg/kg, po after 0.5 hrs; assay type: functional
Method in brief: (§4)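 Male SD rats (160–200 g) with sciatic nerve chronic constriction injury under ketamine/xylazine, tested 7 days later at 21 ± 0.5 °C. Oral dose, vehicle 0.5% MC. Acetone 100 µl sprayed on ipsilateral paw, repeated 3–5 times at 5 min intervals. Flinches and licking counted over 2 min at 0, 0.5, 1, 2 and 3 h, scored clinically.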

[11] = Metabolic stability in Beagle dog liver microsomes assessed as compound remaining at 1 uM after 60 mins by LC/MS/MS analysis; assay type: ADME, Canis lupus familiaris, Microsome; settings: read-out: Stability; method in brief: as §1
[12] = tested on: Rattus norvegicus; assay: Inhibition of acetone spray-induced cold allodynia in Sprague-Dawley rat chronic constriction injury model at 10 mg/kg, po after 2 hrs; assay type: functional; method in brief: as §4
[13] = Tmax in Sprague-Dawley rat at 10 mg/kg, po; assay type: ADME, organism-based; parameters: dose 10 mg/kg, route oral; settings: in vivo; method in brief: as §2
[14] = Metabolic stability in Wistar rat liver microsomes assessed as compound remaining at 1 uM after 60 mins by LC/MS/MS analysis; assay type: ADME, Microsome; settings: read-out: Stability; method in brief: as §1
[15] = tested on: Mus musculus; assay: Inhibition of oxaliplatin-induced peripheral neuropathic pain in po dosed acetone spray-induced cold allodynia C57/BL6 mouse model assessed as inhibition of nocifensive paw licking behavior; assay type: functional, organism-based
Method in brief: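 Male C57/BL6 mice (20–30 g) given oxaliplatin 3 mg/kg ip in 5% glucose and tested for cold allodynia 3 days later. Compound given po (3, 10, 30 mg/kg) 30 min before acetone spray, vehicle 0.5% MC. Nocifensive paw licking recorded. One-way ANOVA with Bonferroni test.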

[16] = Metabolic stability in human liver microsomes assessed as compound remaining at 1 uM after 60 mins by LC/MS/MS analysis; assay type: ADME, Microsome; settings: read-out: Stability; method in brief: as §1
[17] = target: Transient receptor potential cation channel subfamily M member 8 (Rattus norvegicus, UniProt Q8R455); assay: Antagonist activity at rat TRPM8 by 45Ca2+ uptake assay
[18] = tested on: Rattus norvegicus; assay: Inhibition of acetone spray-induced cold allodynia in Sprague-Dawley rat chronic constriction injury model at 10 mg/kg, po after 3 hrs; assay type: functional; method in brief: as §4
[19] = tested on: Rattus norvegicus; assay: Inhibition of acetone spray-induced cold allodynia in Sprague-Dawley rat chronic constriction injury model at 10 mg/kg, po after 1 hr; assay type: functional; method in brief: as §4
[20] = tested on: Rattus norvegicus; assay: AUC (0 to t) in Sprague-Dawley rat at 10 mg/kg, po; assay type: ADME, organism-based, Plasma; parameters: dose 10 mg/kg, route oral; settings: in vivo; method in brief: as §2
[21] = Metabolic stability in cynomolgus monkey liver microsomes assessed as compound remaining at 1 uM after 60 mins by LC/MS/MS analysis; assay type: ADME, Macaca fascicularis, Microsome; settings: read-out: Stability; method in brief: as §1
[22] = tested on: Mus musculus; assay: Inhibition of oxaliplatin-induced peripheral neuropathic pain in acetone spray-induced cold allodynia C57/BL6 mouse model assessed as inhibition of nocifensive paw licking behavior at 30 mg/kg, po; assay type: functional
Method in brief: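 Male C57/BL6 mice (20–30 g) received oxaliplatin (3 mg/kg ip, in 5% glucose, 10 ml/kg) and were tested for cold allodynia 3 days later. Compound was dosed po 30 min before acetone spray, with 0.5% MC as vehicle. Nocifensive paw licking/flicking was scored. Analysis was one-way ANOVA with Bonferroni versus vehicle.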

Sequence of Transient receptor potential cation channel subfamily M member 8 (Rattus norvegicus, UniProt Q8R455) (Q8R455 whole entry): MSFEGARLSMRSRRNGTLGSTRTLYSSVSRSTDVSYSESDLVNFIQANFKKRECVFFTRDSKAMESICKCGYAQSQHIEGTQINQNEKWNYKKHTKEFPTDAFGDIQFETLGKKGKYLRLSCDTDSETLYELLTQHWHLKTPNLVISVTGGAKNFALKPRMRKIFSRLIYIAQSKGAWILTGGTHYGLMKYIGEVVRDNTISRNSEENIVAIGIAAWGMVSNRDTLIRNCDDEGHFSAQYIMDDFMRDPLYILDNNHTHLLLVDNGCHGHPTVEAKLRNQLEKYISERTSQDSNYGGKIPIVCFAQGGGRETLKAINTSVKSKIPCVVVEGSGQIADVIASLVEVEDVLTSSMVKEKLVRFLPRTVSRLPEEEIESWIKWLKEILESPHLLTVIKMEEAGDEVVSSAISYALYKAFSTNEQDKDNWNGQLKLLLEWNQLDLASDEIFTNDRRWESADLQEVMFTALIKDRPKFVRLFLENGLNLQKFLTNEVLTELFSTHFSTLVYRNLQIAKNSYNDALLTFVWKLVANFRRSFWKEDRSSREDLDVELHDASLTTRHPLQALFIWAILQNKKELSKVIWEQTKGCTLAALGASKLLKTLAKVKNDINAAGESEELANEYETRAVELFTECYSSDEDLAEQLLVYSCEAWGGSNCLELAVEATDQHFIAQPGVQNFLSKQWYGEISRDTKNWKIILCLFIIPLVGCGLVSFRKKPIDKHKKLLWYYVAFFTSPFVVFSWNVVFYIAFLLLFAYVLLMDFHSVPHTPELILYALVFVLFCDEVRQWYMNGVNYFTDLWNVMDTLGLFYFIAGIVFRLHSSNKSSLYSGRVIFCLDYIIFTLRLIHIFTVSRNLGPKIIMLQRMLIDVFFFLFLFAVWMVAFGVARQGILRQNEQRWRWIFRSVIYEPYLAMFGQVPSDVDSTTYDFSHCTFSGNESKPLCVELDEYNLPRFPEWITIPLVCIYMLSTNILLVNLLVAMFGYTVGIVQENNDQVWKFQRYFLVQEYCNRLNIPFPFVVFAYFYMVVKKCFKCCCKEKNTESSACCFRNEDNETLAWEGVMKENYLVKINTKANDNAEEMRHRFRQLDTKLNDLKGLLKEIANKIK
Sequence of Transient receptor potential cation channel subfamily V member 1 (Q8NER1 whole entry): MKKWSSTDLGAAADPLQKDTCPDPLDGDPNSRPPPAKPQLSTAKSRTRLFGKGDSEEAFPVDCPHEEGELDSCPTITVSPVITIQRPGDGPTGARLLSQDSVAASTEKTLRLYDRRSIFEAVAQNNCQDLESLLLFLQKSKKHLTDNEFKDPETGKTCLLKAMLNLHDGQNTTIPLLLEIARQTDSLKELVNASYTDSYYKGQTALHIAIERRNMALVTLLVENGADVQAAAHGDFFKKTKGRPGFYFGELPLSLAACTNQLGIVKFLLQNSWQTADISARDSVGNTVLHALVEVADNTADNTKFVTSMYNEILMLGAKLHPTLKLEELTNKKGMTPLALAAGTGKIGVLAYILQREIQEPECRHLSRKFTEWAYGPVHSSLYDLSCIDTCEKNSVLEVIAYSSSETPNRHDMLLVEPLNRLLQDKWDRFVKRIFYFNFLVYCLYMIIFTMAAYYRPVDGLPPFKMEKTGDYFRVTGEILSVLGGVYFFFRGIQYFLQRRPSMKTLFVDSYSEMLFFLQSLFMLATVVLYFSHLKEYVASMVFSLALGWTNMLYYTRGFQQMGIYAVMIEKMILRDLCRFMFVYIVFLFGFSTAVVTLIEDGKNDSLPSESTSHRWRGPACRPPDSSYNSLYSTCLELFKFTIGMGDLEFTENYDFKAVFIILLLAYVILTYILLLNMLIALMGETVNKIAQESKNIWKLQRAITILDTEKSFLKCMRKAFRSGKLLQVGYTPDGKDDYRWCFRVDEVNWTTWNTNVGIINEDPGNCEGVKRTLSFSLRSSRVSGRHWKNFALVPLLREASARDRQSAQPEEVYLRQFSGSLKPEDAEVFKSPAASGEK
Sequence of Transient receptor potential cation channel subfamily V member 4 (Homo sapiens) (Q9HBA0 whole entry): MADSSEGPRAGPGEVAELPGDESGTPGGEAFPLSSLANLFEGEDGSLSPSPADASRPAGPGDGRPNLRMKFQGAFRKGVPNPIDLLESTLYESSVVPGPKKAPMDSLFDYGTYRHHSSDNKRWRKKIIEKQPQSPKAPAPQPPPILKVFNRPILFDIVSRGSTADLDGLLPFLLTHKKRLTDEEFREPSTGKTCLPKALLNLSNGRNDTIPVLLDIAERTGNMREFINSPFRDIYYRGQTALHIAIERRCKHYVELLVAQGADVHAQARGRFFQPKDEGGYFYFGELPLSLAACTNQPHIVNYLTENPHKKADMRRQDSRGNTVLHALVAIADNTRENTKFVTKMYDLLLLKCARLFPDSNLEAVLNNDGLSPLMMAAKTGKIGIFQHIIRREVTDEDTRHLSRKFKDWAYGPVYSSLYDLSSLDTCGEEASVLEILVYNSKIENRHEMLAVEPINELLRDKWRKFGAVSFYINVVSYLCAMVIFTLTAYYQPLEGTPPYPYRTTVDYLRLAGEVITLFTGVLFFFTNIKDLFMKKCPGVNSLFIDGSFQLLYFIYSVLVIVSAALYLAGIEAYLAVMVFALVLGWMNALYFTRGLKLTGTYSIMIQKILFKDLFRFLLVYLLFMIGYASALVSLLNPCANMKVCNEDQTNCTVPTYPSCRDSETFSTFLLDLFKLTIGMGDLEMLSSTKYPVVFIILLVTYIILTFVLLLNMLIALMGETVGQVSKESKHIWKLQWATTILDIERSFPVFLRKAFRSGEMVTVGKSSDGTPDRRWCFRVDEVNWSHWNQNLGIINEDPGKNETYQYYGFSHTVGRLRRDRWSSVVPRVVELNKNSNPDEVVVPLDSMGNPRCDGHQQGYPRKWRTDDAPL
Sequence of Transient receptor potential cation channel subfamily A member 1 (Homo sapiens) (O75762 whole entry): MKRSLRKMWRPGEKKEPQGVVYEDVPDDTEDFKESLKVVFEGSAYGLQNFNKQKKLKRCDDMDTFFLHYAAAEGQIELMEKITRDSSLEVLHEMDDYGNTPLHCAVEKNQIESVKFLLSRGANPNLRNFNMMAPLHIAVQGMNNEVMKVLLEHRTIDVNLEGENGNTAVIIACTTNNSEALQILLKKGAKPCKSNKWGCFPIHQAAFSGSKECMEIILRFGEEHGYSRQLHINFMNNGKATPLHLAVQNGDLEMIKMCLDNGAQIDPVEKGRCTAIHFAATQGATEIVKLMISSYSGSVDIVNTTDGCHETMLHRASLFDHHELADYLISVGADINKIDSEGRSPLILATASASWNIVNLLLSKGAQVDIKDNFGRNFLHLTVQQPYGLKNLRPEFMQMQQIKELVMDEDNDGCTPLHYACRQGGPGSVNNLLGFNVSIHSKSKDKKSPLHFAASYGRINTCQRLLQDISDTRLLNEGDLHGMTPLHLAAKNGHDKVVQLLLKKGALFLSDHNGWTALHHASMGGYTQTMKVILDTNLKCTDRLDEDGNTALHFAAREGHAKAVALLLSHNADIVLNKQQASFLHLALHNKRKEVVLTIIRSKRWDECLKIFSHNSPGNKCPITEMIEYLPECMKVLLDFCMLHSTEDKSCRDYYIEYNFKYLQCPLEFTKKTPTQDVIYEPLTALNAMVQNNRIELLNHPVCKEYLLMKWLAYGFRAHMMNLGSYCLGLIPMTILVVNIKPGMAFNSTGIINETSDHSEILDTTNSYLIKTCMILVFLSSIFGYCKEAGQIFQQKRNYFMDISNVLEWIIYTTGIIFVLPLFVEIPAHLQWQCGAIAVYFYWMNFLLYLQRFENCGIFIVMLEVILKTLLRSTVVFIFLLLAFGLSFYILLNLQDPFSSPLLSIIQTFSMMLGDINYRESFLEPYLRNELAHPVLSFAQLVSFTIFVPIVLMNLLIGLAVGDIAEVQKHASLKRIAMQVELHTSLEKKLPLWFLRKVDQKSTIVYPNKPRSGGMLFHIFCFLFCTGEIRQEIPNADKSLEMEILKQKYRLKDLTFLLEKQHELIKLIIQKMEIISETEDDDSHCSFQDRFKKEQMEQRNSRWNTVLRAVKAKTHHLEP
Sequence of Transient receptor potential cation channel subfamily M member 8 (Homo sapiens, UniProt Q7Z2W7) (Q7Z2W7 whole entry): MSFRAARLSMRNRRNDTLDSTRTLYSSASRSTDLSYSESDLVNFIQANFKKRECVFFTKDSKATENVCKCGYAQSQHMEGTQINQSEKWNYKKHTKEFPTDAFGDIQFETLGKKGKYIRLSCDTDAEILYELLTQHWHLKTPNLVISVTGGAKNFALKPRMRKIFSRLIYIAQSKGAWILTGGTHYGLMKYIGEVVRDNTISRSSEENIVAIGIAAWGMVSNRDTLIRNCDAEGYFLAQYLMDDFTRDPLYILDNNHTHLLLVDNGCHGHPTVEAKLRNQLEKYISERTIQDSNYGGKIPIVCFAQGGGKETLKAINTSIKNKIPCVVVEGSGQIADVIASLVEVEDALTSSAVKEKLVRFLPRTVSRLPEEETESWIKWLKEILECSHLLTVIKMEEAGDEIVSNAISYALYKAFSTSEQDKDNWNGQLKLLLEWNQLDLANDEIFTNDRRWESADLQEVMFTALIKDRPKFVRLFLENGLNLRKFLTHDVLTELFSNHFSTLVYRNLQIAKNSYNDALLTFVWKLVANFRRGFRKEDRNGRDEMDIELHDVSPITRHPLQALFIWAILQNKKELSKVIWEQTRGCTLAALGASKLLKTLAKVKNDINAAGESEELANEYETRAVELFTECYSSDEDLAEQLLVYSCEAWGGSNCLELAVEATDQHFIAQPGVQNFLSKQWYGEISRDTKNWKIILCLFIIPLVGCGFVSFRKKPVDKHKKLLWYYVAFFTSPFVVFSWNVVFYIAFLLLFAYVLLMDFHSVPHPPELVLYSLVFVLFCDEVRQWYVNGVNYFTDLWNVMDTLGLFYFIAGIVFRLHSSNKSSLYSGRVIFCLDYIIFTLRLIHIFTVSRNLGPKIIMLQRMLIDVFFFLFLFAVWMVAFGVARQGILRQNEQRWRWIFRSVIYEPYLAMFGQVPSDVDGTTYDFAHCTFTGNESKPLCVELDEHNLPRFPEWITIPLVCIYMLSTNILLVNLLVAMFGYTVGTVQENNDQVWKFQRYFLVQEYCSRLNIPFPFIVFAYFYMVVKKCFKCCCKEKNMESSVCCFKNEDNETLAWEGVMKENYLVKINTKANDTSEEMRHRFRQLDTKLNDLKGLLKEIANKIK

remaining at 1 h, 1 µM [1]: 81%
Drug uptake [2]: Active
inhibition [3]: 23.5%
IC50 [4]: 8.9 nM
Cmax [5]: 1090 ng/mL
inhibition [7]: 38.8%
IC50 [8]: > 1000 nM
inhibition [9]: 27.7%
remaining at 1 h, 1 µM [11]: 42%
Tmax [13]: 1 h
remaining at 1 h, 1 µM [14]: 79%
remaining at 1 h, 1 µM [16]: 67%
IC50 [17]: 16.5 nM
AUCt [20]: 4980 ng·h/mL
remaining at 1 h, 1 µM [21]: 72%
SMILES: O=C(Nc1ccc(OC(F)(F)F)cc1)N1CCC2(CC1)C[C@@H](O)c1cccc(Cl)c1O2
Efficacy [6]: 72%
Efficacy [10]: 39%
Efficacy [12]: 74%
inhibition [15]: Dose-dependent effect
Efficacy [18]: 65%
Efficacy [19]: 66%
Efficacy [22]: 100%
